{"source": "ChEMBL document CHEMBL4257543", "about": "“Structural optimization and antibacterial evaluation of rhodomyrtosone B analogues against MRSA strains” (Medchemcomm, 2018)", "key": {"[1]": {"system": "Staphylococcus aureus", "assay": "Induction of membrane disruption in methicillin-resistant Staphylococcus aureus JCSC 4788 assessed as increase in fluorescence intensity at MIC measured after 3 hrs by SYTOX green dye based fluorescence assay", "type": "functional, organism-based", "summary_of_the_method": "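Exponential-phase MRSA JCSC 4788 washed and set to OD620 0.4 in 0.85% NaCl, exposed to serial compound concentrations for 3 h, then 3 μM SYTOX Green for 20 min. Fluorescence read at ex 504/em 523 nm with melittin as positive control and vancomycin as comparator; mean ± SD, n = 3.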"}, "[2]": {"system": "Staphylococcus aureus", "assay": "Selectivity ratio of MIC for methicillin-resistant Staphylococcus aureus JCSC 4469 to MIC for methicillin-resistant Staphylococcus aureus JCSC 4788", "type": "functional"}, "[3]": {"system": "SF-268", "assay": "Cytotoxicity against human SF268 cells by MTT assay", "type": "cell-based", "summary_of_the_method": "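MTT viability assay after 24 h exposure to compound at 1.5625–100 µg mL⁻¹; control cells received DMSO at 0.5% (highest test-well level); IC50 given as mean ± SD of at least triplicate runs.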"}, "[4]": {"assay": "Selectivity ratio of IC50 for human MCF7 cells to MIC for methicillin-resistant Staphylococcus aureus JCSC 4788", "type": "toxicity", "summary_of_the_method": "(§1)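 Ratio of 24 h MTT cytotoxicity IC50 (compound 1.5625–100 μg mL−1, 0.5% DMSO control) to MIC against MRSA JCSC 4788 from CLSI microbroth dilution in MHB; IC50 values expressed as mean ± SD.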"}, "[5]": {"system": "Candida albicans", "assay": "Antibacterial activity against Candida albicans ATCC 10231 by micro dilution susceptibility test", "type": "functional", "summary_of_the_method": "(§2)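 Microbroth dilution MIC in Mueller–Hinton broth following CLSI guidelines, with vancomycin as positive control; assays run at least in triplicate.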"}, "[6]": {"system": "Staphylococcus epidermidis", "assay": "Antibacterial activity against Staphylococcus epidermidis ATCC 12228 by micro dilution susceptibility test", "type": "functional", "summary_of_the_method": "as §2"}, "[7]": {"assay": "Selectivity ratio of MIC for vancomycin-resistant Enterococcus faecium to MIC for methicillin-resistant Staphylococcus aureus JCSC 4788", "type": "functional"}, "[8]": {"system": "Bacillus cereus", "assay": "Antibacterial activity against Bacillus cereus ATCC 10876 by micro dilution susceptibility test", "type": "functional", "summary_of_the_method": "as §2"}, "[9]": {"system": "Staphylococcus aureus", "assay": "Antibacterial activity against methicillin-resistant Staphylococcus aureus 85/2082 by micro dilution susceptibility test", "type": "functional", "summary_of_the_method": "(§3)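 Microbroth dilution MIC in Mueller–Hinton broth following CLSI guidelines, vancomycin as positive control; resazurin added as visible growth indicator. Assays run at least in triplicate.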"}, "[10]": {"system": "Staphylococcus aureus", "assay": "Antibacterial activity against methicillin-resistant Staphylococcus aureus JCSC 4788 in Balb/c mouse skin infection model assessed as reduction in skin ulcer formation at 40 ug administered as single dose via intradermal route measured 3 to 8 days post-infection", "type": "functional, organism-based", "summary_of_the_method": "(§4)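 Female BALB/c mice (18–20 g) injected intradermally in abdominal skin with 0.1 mL of MRSA JCSC 4788 (1×10^8 CFU) mixed with a single 40 μg dose in DMSO; DMSO-vehicle controls. Body weight and lesion size recorded daily for 11 days, ulcers imaged at 3 and 8 days; n = 6, mean ± SD.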"}, "[11]": {"system": "Staphylococcus aureus", "assay": "Antibacterial activity against Staphylococcus aureus ATCC 29213 by micro dilution susceptibility test", "type": "functional", "summary_of_the_method": "as §3"}, "[12]": {"system": "Staphylococcus aureus", "assay": "Antibacterial activity against methicillin-resistant Staphylococcus aureus NCTC 10442 by micro dilution susceptibility test", "type": "functional", "summary_of_the_method": "as §3"}, "[13]": {"system": "Staphylococcus aureus", "assay": "Bactericidal activity against methicillin-resistant Staphylococcus aureus JCSC 4788 assessed as reduction in colony forming units at 2 times MIC measured after 2 hrs by time kill assay relative to control", "type": "functional", "design": "scale not given: the % may be the effect or the level left", "summary_of_the_method": "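Time-kill per CLSI: overnight MRSA JCSC 4788 adjusted in 0.85% NaCl to 10^6–10^7 CFU mL−1 and exposed to 0.5×, 1×, 2× and 4× MIC at 35 °C, vancomycin as comparator. Viable plate counts at 0.5, 2, 4, 8 and 24 h; two independent experiments.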"}, "[14]": {"system": "Staphylococcus aureus", "assay": "Selectivity ratio of MIC for methicillin-resistant Staphylococcus aureus JCSC 4744 to MIC for methicillin-resistant Staphylococcus aureus JCSC 4788", "type": "functional"}, "[15]": {"system": "Staphylococcus aureus", "assay": "Selectivity ratio of MIC for methicillin-resistant Staphylococcus aureus JCSC 2172 to MIC for methicillin-resistant Staphylococcus aureus JCSC 4788", "type": "functional"}, "[16]": {"system": "Enterococcus faecalis", "assay": "Antibacterial activity against Enterococcus faecalis ATCC 29212 by micro dilution susceptibility test", "type": "functional", "summary_of_the_method": "as §2"}, "[17]": {"system": "Staphylococcus aureus", "assay": "Selectivity ratio of MIC for methicillin-resistant Staphylococcus aureus 85/2082 to MIC for methicillin-resistant Staphylococcus aureus JCSC 4788", "type": "functional"}, "[18]": {"system": "Staphylococcus aureus", "assay": "Antibacterial activity against methicillin-resistant Staphylococcus aureus JCSC 2172 by micro dilution susceptibility test", "type": "functional", "summary_of_the_method": "as §3"}, "[19]": {"system": "Staphylococcus aureus", "assay": "Antibacterial activity against methicillin-resistant Staphylococcus aureus JCSC 4788 in Balb/c mouse skin infection model assessed as reduction in infection-induced morbidity by measuring increase in body weight at 40 ug administered as single dose via intradermal route measured daily for 11 days", "type": "functional, organism-based", "summary_of_the_method": "as §4"}, "[20]": {"system": "Enterococcus faecium", "assay": "Antibacterial activity against vancomycin-resistant Enterococcus faecium by micro dilution susceptibility test", "type": "functional", "summary_of_the_method": "as §3"}, "[21]": {"system": "Cutibacterium acnes", "assay": "Antibacterial activity against Propionicibacterium acnes ATCC 6919 by micro dilution susceptibility test", "type": "functional", "summary_of_the_method": "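Microbroth dilution MIC in Mueller–Hinton broth following CLSI guidelines; […]; resazurin added as visible growth indicator; vancomycin positive control; at least triplicate.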"}, "[22]": {"system": "Staphylococcus aureus", "assay": "Antibacterial activity against methicillin-resistant Staphylococcus aureus JCSC 4788 by micro dilution susceptibility test", "type": "functional", "summary_of_the_method": "as §3"}, "[23]": {"assay": "Selectivity ratio of IC50 for mouse RAW264.7 cells to MIC for methicillin-resistant Staphylococcus aureus JCSC 4788", "type": "toxicity", "summary_of_the_method": "as §1"}, "[24]": {"system": "Staphylococcus aureus", "assay": "Induction of cytoplasmic membrane depolarization in methicillin-resistant Staphylococcus aureus JCSC 4788 at 0.5 to 2 times MIC measured within 1 min by Disc3(5) staining based fluorescence spectrophotometric method", "type": "functional, organism-based", "summary_of_the_method": "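Exponential-phase MRSA JCSC 4788 washed and set to OD620 0.1 in 5 mM HEPES pH 7. Cells loaded with 0.4 μM DiSC3(5) plus 100 mM KCl for 20 min at 37 °C with agitation. Compound added at 0.5–8× MIC and fluorescence followed at ex 660/em 670 nm; mean ± SD.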"}, "[25]": {"system": "Staphylococcus aureus", "assay": "Induction of cytoplasmic membrane disruption in methicillin-resistant Staphylococcus aureus JCSC 4788 measured after 3 hrs by SYTOX green dye based fluorescence microscopic analysis", "type": "functional, organism-based", "summary_of_the_method": "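MRSA JCSC 4788 suspension (OD620 0.4) treated with compound or vancomycin for 3 h, stained with 3 μM SYTOX Green, fixed on glass slides and viewed by fluorescence microscopy at 485 nm excitation.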"}, "[26]": {"system": "Staphylococcus aureus", "assay": "Antibacterial activity against methicillin-resistant Staphylococcus aureus JCSC 3063 by micro dilution susceptibility test", "type": "functional", "summary_of_the_method": "as §3"}, "[27]": {"system": "Staphylococcus aureus", "assay": "Antibacterial activity against methicillin-resistant Staphylococcus aureus JCSC 4744 by micro dilution susceptibility test", "type": "functional", "summary_of_the_method": "as §3"}, "[28]": {"system": "Staphylococcus aureus", "assay": "Selectivity ratio of MIC for methicillin-resistant Staphylococcus aureus JCSC 3063 to MIC for methicillin-resistant Staphylococcus aureus JCSC 4788", "type": "functional"}}, "note": "Activity calls are given as the source filed them. No cut-off for these calls is given here.", "data": [{"molecule": "CCCCCCCC(=O)c1c(O)cc(O)c2c1OC1=C(C(=O)C(C)(C)C(=O)C1(C)C)C2CC(C)C", "note": "(stereo not drawn)", "values": [{"measurement": "Activity", "setting": "[1]", "value": "Active"}, {"measurement": "Selectivity ratio", "setting": "[2]", "value": "0.5 - 2"}, {"measurement": "IC50", "setting": "[3]", "value": 10.2, "unit": "µg/mL"}, {"measurement": "Selectivity ratio", "setting": "[4]", "value": 39.9}, {"measurement": "MIC", "setting": "[5]", "value": "> 32", "unit": "µg/mL"}, {"measurement": "MIC", "setting": "[6]", "value": 0.25, "unit": "µg/mL"}, {"measurement": "Selectivity ratio", "setting": "[7]", "value": "0.5 to 2"}, {"measurement": "MIC", "setting": "[8]", "value": 0.5, "unit": "µg/mL"}, {"measurement": "MIC", "setting": "[9]", "value": 0.25, "unit": "µg/mL"}, {"measurement": "Activity", "setting": "[10]", "value": "Active"}, {"measurement": "MIC", "setting": "[11]", "value": 0.5, "unit": "µg/mL"}, {"measurement": "MIC", "setting": "[12]", "value": 0.5, "unit": "µg/mL"}, {"measurement": "Activity", "setting": "[13]", "value": 99.9, "unit": "%"}, {"measurement": "Selectivity ratio", "setting": "[14]", "value": "0.5 - 2"}, {"measurement": "Selectivity ratio", "setting": "[15]", "value": "0.5 - 2"}, {"measurement": "MIC", "setting": "[16]", "value": 0.25, "unit": "µg/mL"}, {"measurement": "Selectivity ratio", "setting": "[17]", "value": "0.5 - 2"}, {"measurement": "MIC", "setting": "[18]", "value": 0.25, "unit": "µg/mL"}, {"measurement": "Activity", "setting": "[19]", "value": "Active"}, {"measurement": "MIC", "setting": "[20]", "value": 2, "unit": "µg/mL"}, {"measurement": "MIC", "setting": "[21]", "value": 0.25, "unit": "µg/mL"}, {"measurement": "MIC", "setting": "[22]", "value": "0.25 to 0.5", "unit": "µg/mL"}, {"measurement": "Selectivity ratio", "setting": "[23]", "value": 22.4}, {"measurement": "Activity", "setting": "[24]", "value": "Active"}, {"measurement": "Activity", "setting": "[25]", "value": "Active"}, {"measurement": "MIC", "setting": "[26]", "value": 0.25, "unit": "µg/mL"}, {"measurement": "MIC", "setting": "[27]", "value": 0.125, "unit": "µg/mL"}, {"measurement": "Selectivity ratio", "setting": "[28]", "value": "0.5 - 2"}]}]}
